From ChEMBL document CHEMBL1817655, “Tylosema esculentum extractives and their bioactivity” (Bioorg Med Chem, 2011)
Converted amounts (≈) assume the structure as drawn.

Assays:
Assay type in all cases: functional
[1] = system: Pseudomonas aeruginosa; assay: Antimicrobial activity against Pseudomonas aeruginosa NCTC 10332 after 24 hrs using thiazoyl blue by agar overlay bioautography method
Summary of the method: (§1)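 Agar-overlay TLC bioautography. Stock samples (10 mg/mL) were serially diluted to 5.0, 1.0, 0.05 and 0.001 mg/mL, spotted on silica gel TLC plates and dried. Plates were overlaid with Sabouraud dextrose agar seeded with 24-h cultures and run in duplicate. Incubation was 24 h at 37 °C for S. aureus and E. coli, and 25 °C for B. subtilis, P. aeruginosa and C. albicans. Plates were then sprayed with MTT and incubated a further 4 h. MIQ was the lowest loading giving a white inhibition zone.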

[2] = system: Staphylococcus aureus; assay: Antimicrobial activity against Staphylococcus aureus ATCC 9144 after 24 hrs using thiazoyl blue by agar overlay bioautography method; summary of the method: as §1
[3] = system: Bacillus subtilis; assay: Antimicrobial activity against Bacillus subtilis ATCC 6633 after 24 hrs using thiazoyl blue by agar overlay bioautography method; summary of the method: as §1
[4] = system: Escherichia coli; assay: Antimicrobial activity against Escherichia coli ATCC 11229 after 24 hrs using thiazoyl blue by agar overlay bioautography method; summary of the method: as §1
[5] = system: Candida albicans; assay: Antimicrobial activity against Candida albicans ATCC 10231 after 24 hrs using thiazoyl blue by agar overlay bioautography method; summary of the method: as §1
[6] = system: Radical scavenging activity; assay: Antioxidant activity assessed as DPPH radical scavenging activity after 30 mins by spectrophotometric analysisic analysis
Summary of the method: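 Methanolic samples (0.005–0.5 mg/mL) were mixed 1:1 by volume with 2% DPPH and incubated in the dark at room temperature. Absorbance at 517 nm was read at 0.5, 1, 3, 6 and 24 h. Percent scavenged = (A_blank − A_sample)/A_blank × 100, with the blank being DPPH without sample. Ascorbic acid served as reference. Run in triplicate.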

[7] = Antioxidant activity assessed as H2O2 scavenging activity at 12.5 to 250 ug/mL after 30 mins by spectrophotometric analysisic analysis
Summary of the method: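 Hydrogen peroxide (32.7 mM in PBS, pH 7.4; 0.6 mL) was combined with 0.05–1 mL of 1 mg/mL extract or standard (gallic acid, ascorbic acid) and made up to 4 mL with water. A230 was read before and after 30 min. Background correction used buffer without peroxide. Percent scavenged = (A0 − A1)/A0 × 100.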

| SMILES | MIC [1] | MIC [2] | MIC [3] | MIC [4] | MIC [5] | EC50 [6] | Activity [7] |
| --- | --- | --- | --- | --- | --- | --- | --- |
| CCO[C@@H]1[C@@H](O)[C@H](O)[C@@H](CO)O[C@@H]1O | 50 µg | 50 µg | 50 µg | 50 µg | 50 µg | – | – |
| O=C1O[C@H]([C@@H](O)CO)C(O)=C1O [ASCORBIC ACID] | – | – | – | – | – | 41.08 µg/mL (≈ 233 µM) | > 50% |
| CCCCCCCCCCCCCCCCCCCCCC(=O)O [BEHENIC ACID] | 50 µg | 50 µg | 50 µg | 50 µg | 50 µg | – | – |
| CC[C@H](CC[C@@H](C)[C@H]1CC[C@H]2[C@@H]3CC=C4C[C@@H](O)CC[C@]4(C)[C@H]3CC[C@]12C)C(C)C [BETA-SITOSTEROL] | 50 µg | 50 µg | 50 µg | 50 µg | 50 µg | – | – |
| O=C(N[C@H](CO)[C@H](O)c1ccc([N+](=O)[O-])cc1)C(Cl)Cl [CHLORAMPHENICOL] | 0.001 µg | 0.001 µg | 0.001 µg | 0.001 µg | 0.001 µg | – | – |
| O=C(O)c1cc(O)c(O)c(O)c1 [GALLIC ACID] | 50 µg | 50 µg | 50 µg | 50 µg | 50 µg | 1.85 µg/mL (≈ 10.9 µM) | > 50% |
| O=C1C=C2C=C[C@@H](O)[C@H](O)[C@H]2O1 [GRIFFONILIDE] | 50 µg | 50 µg | 50 µg | 50 µg | 50 µg | – | – |
| N#C/C=C1/C=C[C@@H](O)[C@H](O)[C@H]1O[C@@H]1O[C@H](CO)[C@@H](O)[C@H](O)[C@H]1O [GRIFFONIN] | 50 µg | 50 µg | 50 µg | 50 µg | 50 µg | – | – |
| CCCCCCCC/C=C\CCCCCCCC(=O)O [OLEIC ACID] | 50 µg | 50 µg | 50 µg | 50 µg | 50 µg | – | – |
| O=C(O)c1ccc(O)c(O)c1 [PROTOCATECHUIC ACID] | 50 µg | 50 µg | 50 µg | 50 µg | 50 µg | – | – |
| OC[C@H]1O[C@@](CO)(O[C@H]2O[C@H](CO)[C@@H](O)[C@H](O)[C@H]2O)[C@@H](O)[C@@H]1O [SUCROSE] | 50 µg | 50 µg | 50 µg | 50 µg | 50 µg | – | – |
